Test results as given in ChEMBL document CHEMBL2203235, “Optimization of a natural product-based class of γ-secretase modulators” (J Med Chem, 2012).

Assays:
[1] = Ratio of drug uptake in brain to plasma in CD1 mouse at 1 mg/kg, iv at 6 hrs; conditions: brain and plasma
[2] = Drug uptake in CD1 mouse brain at 1 mg/kg, iv at 6 hrs
[3] = Plasma concentration in CD1 mouse at 1 mg/kg, iv at 6 hrs
Liver microsomes [4] = assay: Metabolic stability in human liver microsomes at 1 uM after 60 mins by LC/MS/MS analysis; conditions: 1 h
CHO-2B7 [5] = assay: Modulation of gamma secretase in CHO-2B7 cells assessed as reduction in amyloid beta 40 level at 20 uM after 5 hrs by MSD ELISA; assay type: cell-based; design: scale not given: the % may be the effect or the level left; conditions: Cricetulus griseus
[6] = Modulation of gamma secretase in CHO-2B7 cells assessed as reduction in amyloid beta 42 level after 5 hrs by MSD ELISA; assay type: cell-based; conditions: Cricetulus griseus, CHO-2B7, 5 h
[7] = Modulation of gamma secretase in CHO-2B7 cells assessed as reduction in amyloid beta 40 level after 5 hrs by MSD ELISA; assay type: cell-based; conditions: Cricetulus griseus, CHO-2B7, 5 h
CHO-2B7 [8] = assay: Modulation of gamma secretase in CHO-2B7 cells assessed as reduction in amyloid beta 42 level at 20 uM after 5 hrs by MSD ELISA; assay type: cell-based; design: scale not given: the % may be the effect or the level left; conditions: Cricetulus griseus
[9] = (§1) Metabolic stability in human liver microsomes assessed as compound remaining at 1 uM at 60 mins by LC/MS/MS analysis in absence of NADPH; assay type: ADME, Microsome; conditions: liver microsomes, read-out: Stability
How it was run: (§2)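 Human liver microsomes were run without NADPH as a qualitative read of susceptibility to enzymatic hydrolysis. The read-out was percent parent remaining at 60 min.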

[10] = Modulation of gamma-secretase assessed as reduction in amyloid beta 42 level by cell based assay
Liver microsomes [11] = assay: as §1; assay type: ADME, Microsome; conditions: microsomes, 1 h, 1 µM; how it was run: as §2

SMILES: CCO[C@@H]([C@H]1C[C@@H](C)[C@H]2[C@H](O1)[C@H](O)[C@@]1(C)[C@@H]3CC[C@H]4C(C)(C)[C@@H](OC(=O)N5CCN(CCOC)CC5)CC[C@@]45C[C@@]35CC[C@]21C)C(C)(C)O
- Kp at 6 h [1]: 0.03
- concentration at 6 h [2]: 8 nM
- concentration at 6 h [3]: 261 nM
- Stability (Liver microsomes [4]): Stable
- Activity (CHO-2B7 [5]): 51%
- IC50 [6]: 320 nM

SMILES: CCO[C@@H]([C@H]1C[C@@H](C)[C@H]2[C@H](O1)[C@H](O)[C@@]1(C)[C@@H]3CC[C@H]4C(C)(C)[C@@H](O[C@H]5CN(C)CCO5)CC[C@@]45C[C@@]35CC[C@]21C)C(C)(C)O
- Kp at 6 h [1]: 0.76
- concentration at 6 h [2]: 16 nM
- concentration at 6 h [3]: 21 nM
- Stability (Liver microsomes [4]): Stable
- IC50 [7]: 4500 nM
- IC50 [6]: 250 nM

SMILES: CC(C)[C@@H](OC(=O)N1CCC1)[C@H]1C[C@@H](C)[C@H]2[C@H](O1)[C@H](O)[C@@]1(C)[C@@H]3CC[C@H]4C(C)(C)[C@@H](OC(=O)N5CCN(C)CC5)CC[C@@]45C[C@@]35CC[C@]21C
- Kp at 6 h [1]: 0.03
- concentration at 6 h [2]: 14 nM
- concentration at 6 h [3]: 450 nM
- Stability (Liver microsomes [4]): Stable
- IC50 [7]: 8200 nM
- IC50 [6]: 170 nM

SMILES: CC(=O)OC[C@H]1C[C@@H](C)[C@H]2[C@H](O1)[C@H](O)[C@@]1(C)[C@@H]3CC[C@H]4C(C)(C)[C@@H](O[C@H]5CN(C6COC6)CCO5)CC[C@@]45C[C@@]35CC[C@]21C
- Activity (CHO-2B7 [5]): 0%
- Activity (CHO-2B7 [8]): 0%
- remaining at 1 h, 1 µM [9]: 0%

SMILES: CCO[C@@H]([C@H]1C[C@@H](C)[C@H]2[C@H](O1)[C@H](O)[C@@]1(C)[C@@H]3CC[C@H]4C(C)(C)[C@@H](OC(=O)N5CCN(C)CC5)CC[C@@]45C[C@@]35CC[C@]21C)C(C)(C)O
- Kp at 6 h [1]: 0.13
- concentration at 6 h [2]: 12 nM
- concentration at 6 h [3]: 95 nM
- Stability (Liver microsomes [4]): Stable
- IC50 [7]: 5000 nM
- IC50 [6]: 68 nM

SMILES: CC(=O)O[C@@H]([C@H]1C[C@@H](C)[C@H]2[C@H](O1)[C@H](O)[C@@]1(C)[C@@H]3CC[C@H]4C(C)(C)[C@@H](O[C@@H]5OC[C@@H](O)[C@H](O)[C@H]5O)CC[C@@]45C[C@@]35CC[C@]21C)C(C)(C)O
- IC50 [10]: 60 nM

SMILES: CCO[C@@H]([C@H]1C[C@@H](C)[C@H]2[C@H](O1)[C@H](O)[C@@]1(C)[C@@H]3CC[C@H]4C(C)(C)[C@@H](OC(=O)N(C)C5CN(C)C5)CC[C@@]45C[C@@]35CC[C@]21C)C(C)(C)O
- Kp at 6 h [1]: 0.1
- concentration at 6 h [2]: 56 nM
- concentration at 6 h [3]: 566 nM
- Stability (Liver microsomes [4]): Stable
- IC50 [7]: 4300 nM
- IC50 [6]: 61 nM

SMILES: CC(C)[C@@H](OC(N)=O)[C@H]1C[C@@H](C)[C@H]2[C@H](O1)[C@H](O)[C@@]1(C)[C@@H]3CC[C@H]4C(C)(C)[C@@H](OC(=O)N5CCC5)CC[C@@]45C[C@@]35CC[C@]21C
- Activity (CHO-2B7 [5]): 15%
- Activity (CHO-2B7 [8]): 40%
- remaining at 1 h, 1 µM [9]: 106%

SMILES: CC(=O)O[C@@H]([C@H]1C[C@@H](C)[C@H]2[C@H](O1)[C@H](O)[C@@]1(C)[C@@H]3CC[C@H]4C(C)(C)[C@@H](OC(=O)NC5CNC5)CC[C@@]45C[C@@]35CC[C@]21C)C(C)(C)O
- IC50 [10]: 47 nM
- IC50 [7]: 15000 nM
- remaining at 1 h, 1 µM [9]: 21%
- IC50 [6]: 47 nM

SMILES: CNC(=O)O[C@@H]([C@H]1C[C@@H](C)[C@H]2[C@H](O1)[C@H](O)[C@@]1(C)[C@@H]3CC[C@H]4C(C)(C)[C@@H](O)CC[C@@]45C[C@@]35CC[C@]21C)C(C)(C)O
- Activity (CHO-2B7 [8]): 27%
- remaining at 1 h, 1 µM [9]: 96%

SMILES: CC(C)[C@@H](OC(=O)N(C)C)[C@H]1C[C@@H](C)[C@H]2[C@H](O1)[C@H](O)[C@@]1(C)[C@@H]3CC[C@H]4C(C)(C)[C@@H](OC(=O)N5CCC5)CC[C@@]45C[C@@]35CC[C@]21C
- Activity (CHO-2B7 [5]): 0%
- Activity (CHO-2B7 [8]): 0%
- Stability (Liver microsomes [11]): 127%
